# NF-kB expr up – raises NF-kB expression in human neuronal cells | hit rate 1.6% among 190,000 | AID 1239 | NF-kB reporter expression; active compounds read high | fold change at 12.5 µM; in the data active means fold change above about 3.3
# APP 5'UTR act – APP 5'UTR luciferase reporter activation | activation, % at 2 µM | AID 1276 | hit rate 1% among 190,000 | SH-SY5Y APP 5'UTR luciferase reporter, luminescence; zero percent = DMSO vehicle wells;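 active means activation above a set limit, based on mean plus 3 SD of controls, cut at about 140% in these data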
# AHR act – activates the human aryl hydrocarbon receptor; P35869; AHR-responsive luciferase reporter cells, luminescence; activation, % at 5 µM; hit rate 2.5% among 320,000; in the data active means activation above about 47%;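 further: 0% = vehicle wells and 100% = reference agonist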
# STAT1 act – STAT1 signaling activation. NIH 3T3 STAT1-luciferase reporter, IFN-gamma, luminescence; 100% = IFN-gamma alone, no compound. activation (% of control), % at 5.5 µM. hit rate 2.6% among 200,000;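 active means activation above the screen-wide mean activation plus 3 SD, cut at about 130% in these data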;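 further: raw ratio to IFN-gamma control signal so 100% means no change and 0% no light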
# PERK inh – human PERK inhibition, primary cell-based screen. inhibition, % at 5.6 µM. hit rate 0.17% among 220,000. CHO PERK-DD fusion, SEAP luminescence translation reporter;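 active means inhibition above the mean inhibition of all tested compounds plus 3 SD, set separately per screening campaign, cut at about 2.9% in these data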;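 further: PERK kinase domain activated by AP20187 dimerizer at 100 nM; 0% = DMSO with dimerizer and 100% = rapamycin at 8.4 µM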
# MDM2 E3 inh – Mdm2 E3 ligase (human) inhibition | Q00987 | cell-based MDM2 ubiquitination luciferase reporter, 2 h; 0 = plate control, 100 = twice control, blank-subtracted | signal enhancement, % at 5 µM | hit rate 0.11% among 210,000;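 active means signal enhancement of 30% or more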;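 further: luminescence tracks abundance of the self-degrading MDM2-luciferase fusion protein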
#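 Assay system: mammalian cells stably expressing self-ubiquitinating, self-degrading MDM2 E3–luciferase fusion. Quantity: 2000 cells in each well. Medium: DMEM culture medium. Compound dosing: single-point 5 µM. Timing: cell settling 4 h, compound treatment 2 h, both 37 °C. Technique: luciferase luminescence. Read-out basis: percent signal gain over controls, blank-subtracted. Benchmarks: plate controls and plate blanks.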
# * marks the source's active call; other numbers are inactive results; . = no result given. An excerpt weighted towards active compounds, which were near 4.5% of everything screened.
SMILES,NF-kB expr up,APP 5'UTR act,AHR act,STAT1 act,PERK inh,MDM2 E3 inh
COc1cccc(NC(=S)N/N=C2\CC3CCC2(C)C3(C)C)c1 (stereo unspecified),1.4,60,5,129*,1,-3
CCOC(=O)C(C)NC(=O)c1cn(-c2ccc(OC)cc2)c(=O)c2ccccc12 (stereo unspecified),.,.,2,.,.,.
Cc1c(/C=N/NC(=O)c2cccnc2)c2ccccn2c1C(=O)c1ccc(F)cc1,0.36,10,73*,102,-1,-34
CC1=CC(C)(C)N2C(=O)C3(C(C#N)=C(N)OC4=C3C(=O)CC(C)(C)C4)c3cccc1c32 (stereo unspecified),1.1,-2,.,102,1,-8
COC(=O)c1cccc(COC(=O)c2cccnc2SC)c1,3.5*,19,3,113,-1,-20
COc1cc2c(C)nc3c(cnn3-c3ccccc3)c2cc1OC,.,79,-7,144*,1,.
N#Cc1ccc(C(=O)OCC(=O)Nc2ccc(N3CCOCC3)cc2)cc1,1.3,4,2,107,0,-16
COc1cc(/C=C2/SC(=S)N(CC(=O)Nc3cccnc3)C2=O)cc(OC)c1OC,1.1,-4,51*,95,0,-4
S=C1c2ccccc2CN1c1ccccc1,1.7,19,4,107,1,-3
Cc1csc(CNC(=O)C2CCC(=O)N(CCCc3ccccc3)C2)n1 (stereo unspecified),.,.,-4,.,.,.
COc1cc(/C=C(/NC(C)=O)C(=O)O)cc(Cl)c1OCc1ccc(Br)cc1,.,.,2,.,2,1
O=C(COC(=O)CN1C(=O)C2CCCCC2C1=O)Nc1c(Cl)cccc1Cl (stereo unspecified),.,.,0,.,.,.
Cc1cc(C)c(C#N)c(SCc2ccccc2[N+](=O)[O-])n1,1,8,10,97,1,12
c1ccc(-c2cc(-c3nnco3)c3ccccc3n2)nc1,1,-3,62*,104,2,-3
COc1cccc(NC(=O)c2cnc(SCC(=O)NCc3ccc4c(c3)OCO4)n(C)c2=O)c1,.,.,4,.,.,.
O=C(c1ccc2oc(Cc3ccc(Cl)cc3)nc2c1)N1CC[C@H](O)C1,.,.,1,.,.,.
COc1ccc(NC(=O)Nc2ccc3c(c2)C(=O)N([C@H](C)CO)C[C@H](C)[C@@H](CN(C)C(=O)Nc2ccc(C(F)(F)F)cc2)O3)cc1,.,.,1,.,.,.
COc1ccc(C(=O)Nc2nc(C)c(C)s2)cc1OC,1.9,104,33,139*,-1,.
O=C(NNc1nc2cc3c(cc2s1)OCCO3)c1ccccc1,1.9,38,74*,132*,2,-11
O=C(N[C@@H]1C[C@H]2CC[C@@H]1C2)c1ccco1,.,.,0,.,.,.
CCCn1c(O)c(C=Nc2ccccc2)sc1=S,1.7,25,7,138*,1,-5
Cc1ccc(NC(=O)c2cc3nc(C)cc(C)n3n2)cc1,4.2*,146*,36,142*,0,-42
O=C(N/N=C/c1cccnc1)c1ccc(Cn2cc([N+](=O)[O-])cn2)o1,1.1,1,63*,101,-1,2
Cc1ccc2nc(SCC(=O)c3cc(C)n(C)c3C)[nH]c2c1,3.4*,5,52*,101,-1,-4
Cc1cc(C)cc(OCc2nc3ncc(Br)cc3[nH]2)c1,.,0,69*,98,1,.
SMILES,NF-kB expr up,APP 5'UTR act,AHR act,STAT1 act,PERK inh,MDM2 E3 inh
OC(CN1CCN(c2ccccc2Cl)CC1)c1ccccc1 (stereo unspecified),.,.,-2,.,.,.
O=C(Nc1nc(-c2cccc(Br)c2)cs1)Oc1ccccc1,1.4,19,7,105,1,2
Cn1cc(C(=O)N2CCCC(Nc3ccc(F)cc3)C2)c2ccccc21 (stereo unspecified),.,.,16,.,.,.
Fc1cccc(F)c1/C=N/Nc1ccccn1,2.4,34,36,123,1,-22
CC(=O)[C@H]1CC[C@H]2[C@@H]3C=CC4=CC(=O)CC[C@@]4(C)[C@@H]3CC[C@]12C,.,.,0,.,.,.
O=C(NC(=S)Nc1cccc2cccnc12)c1cccs1,1,23,70*,107,1,-15
COc1cccc(-c2nnc(N)o2)c1,.,.,6,.,3,-10
Cc1nonc1C(=O)N/N=C/c1ccncc1,0.9,15,22,140*,2,-12
CC(Sc1nnc(Cc2ccccc2)o1)C(=O)Nc1ccccc1[N+](=O)[O-] (stereo unspecified),.,.,2,.,.,.
COc1cccc(NC(=O)c2cc3cccc(OC)c3o/c2=N\O)c1,.,.,63*,.,.,.
COc1ccc(Nc2ncnc3sccc23)cc1OC,.,.,64*,.,.,.
O=C1c2ccccc2C(=O)N1CCCOc1ccccc1,2.1,10,66*,124,0,-5

# High-throughput results: PubChem, several laboratories
